Results reported in ChEMBL document CHEMBL2086351, “Α-aryl-N-alkyl nitrones, as potential agents for stroke treatment: synthesis, theoretical calculations, antioxidant, anti-inflammatory, neuroprotective, and brain-blood barrier permeability properties” (J Med Chem, 2012).
Active and inactive are the calls of the source. The calls are words filed in the database; no cut-off is given here.

Assays:
[1] = Neuroprotective activity in Sprague-Dawley rat primary cortical neurons assessed as reversal of oxygen-glucose deprivation-induced neuronal damage at 100 uM by treated 4 hrs after OGD challenge measured after 24 hrs MTT assay relative to control; assay type: functional, cell-based; conditions: Cerebral cortex neuron
Summary of the method: (§1)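 Primary cerebral cortex neurons, cultured 6–8 days, underwent 4 h oxygen–glucose deprivation. Compounds (0.1 μM–10 mM range) were added at the start of a 24 h reperfusion. Viability was read by MTT with untreated control as 100%. Neuroprotection = % recovery from the reperfusion-only value (0%) to control (100%). Three to five independent experiments; mean ± SEM.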

[2] = Neuroprotective activity in Sprague-Dawley rat primary cortical neurons assessed as reversal of oxygen-glucose deprivation-induced neuronal damage at 10 uM by treated 4 hrs after OGD challenge measured after 24 hrs MTT assay relative to control; assay type: functional, cell-based; conditions: Cerebral cortex neuron; summary of the method: as §1
[3] = Neuroprotective activity in Sprague-Dawley rat primary cortical neurons assessed as reversal of oxygen-glucose deprivation-induced neuronal damage at 250 uM by treated 4 hrs after OGD challenge measured after 24 hrs by LDH release assay relative to control; assay type: functional, Cerebral cortex neuron
Summary of the method: (§2)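 Primary cortical neurons, cultured 6–8 days, underwent 4 h oxygen–glucose deprivation followed by 24 h reperfusion. Compounds (1–250 μM) were added at reperfusion. Necrotic death was read as LDH release, normalized to untreated reperfusion cells as 100%. Four independent experiments; mean ± SEM; one-way ANOVA with Holm–Sidak post test.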

[4] = Neuroprotective activity in Sprague-Dawley rat primary cortical neurons assessed as reversal of oxygen-glucose deprivation-induced neuronal damage at 100 uM by treated 4 hrs after OGD challenge measured after 24 hrs by LDH release assay relative to control; assay type: functional, Cerebral cortex neuron; summary of the method: as §2
[5] = Antioxidant activity assessed as inhibition of AAPH-induced lipid peroxidation at 0.1 mM by UV spectrophotometric analysis; assay type: functional
[6] = Antioxidant activity against AAPH-induced lipid peroxidation assessed as induction time of inhibition at 0.1 mM; assay type: functional
[7] = Antioxidant activity assessed as Fe3+/ascorbic acid-induced hydroxyl radical scavenging activity at 0.1 mM after 30 mins; assay type: functional
Summary of the method: (§3)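 Tested in vitro at 0.1 mM. The hydroxyl radical line measures competition with DMSO for hydroxyl radicals. Superoxide was generated at pH 7.4 and read as nitroblue tetrazolium reduction to formazan at 560 nm. LOX inhibition was measured by UV absorbance enzyme assay with plant lipoxygenase.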

[8] = Antioxidant activity assessed as superoxide anion radical scavenging activity at 0.1 mM after 10 mins by tetrazolium dye assay; assay type: functional; summary of the method: as §3
[9] = target: Lipoxygenase (Glycine max) (UniProt Q39829); assay: Inhibition of soybean lipoxygenase assessed as conversion of sodium linoleate to 13-hydroperoxylinoleic acid at 0.1 mM by competitive inhibition assay; summary of the method: as §3
[10] = Induction of NO release in phosphate buffer at pH 7.4 at 0.1 mM by Griess assay in presence of L-cysteine; assay type: physicochemical; conditions: pH 7.4, 100 µM
Summary of the method: (§4)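 Compounds at 100 μM final were dissolved in phosphate buffer pH 7.4 containing L-cysteine. Released NO was measured. Where indicated, 1 mM cysteine and a nitrate reductase/NADPH system were used. Sodium nitroprusside served as reference.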

[11] = Induction of NO release in phosphate buffer at pH 7.4 assessed as nitrite level at 0.1 mM by nitrate reductase/NADPH based Griess assay in presence of L-cysteine; assay type: physicochemical; conditions: pH 7.4, 100 µM; summary of the method: as §4
[12] = test system: Radical scavenging activity; assay: Antioxidant activity assessed as DPPH radical scavenging activity at 0.5 mM after 2 hrs by spectrophotometric analysis; assay type: functional
Summary of the method: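 DPPH radical test, measuring initial absorbance and absorbance after reaction spectrophotometrically.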

[13] = test system: Mus musculus; assay: Neuroprotective activity in NMRI mouse assessed as protection against tert-butyl hydroperoxide-mediated lethality at 150 mg/kg, ip administered 30 mins before t-BHP challenge measured after 1 to 24 hrs; assay type: functional; conditions: route intraperitoneal
[14] = Neuroprotective activity in Sprague-Dawley rat primary cortical neurons assessed as reversal of oxygen-glucose deprivation-induced neuronal damage treated 4 hrs after OGD challenge measured after 24 hrs MTT assay; assay type: functional, cell-based; conditions: Cerebral cortex neuron; summary of the method: as §1
[15] = test system: Rattus norvegicus; assay: Antiinflammatory activity in Fisher 344 rat assessed as inhibition of carrageenan-induced paw edema at 0.01 mmol/kg, ip measured 3.5 hrs after carrageenan challenge; assay type: functional; conditions: Fisher 344, ip
Summary of the method: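 Percent inhibition of carrageenan-induced rat paw oedema relative to untreated controls. Compounds given at 0.01 mmol/kg. Six animals per group in two independent experiments (n = 6 × 2), reported as mean ± SD. Significance versus controls by Student's t test.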

[16] = Neuroprotective activity in Sprague-Dawley rat primary cortical neurons assessed as reversal of oxygen-glucose deprivation-induced neuronal damage at 5 mM by treated 4 hrs after OGD challenge measured after 24 hrs MTT assay relative to control; assay type: functional, cell-based; conditions: Cerebral cortex neuron; summary of the method: as §1
[17] = Neuroprotective activity in Sprague-Dawley rat primary cortical neurons assessed as reversal of oxygen-glucose deprivation-induced neuronal damage at 10 uM by treated 4 hrs after OGD challenge measured after 24 hrs by LDH release assay relative to control; assay type: functional, Cerebral cortex neuron; summary of the method: as §2
[18] = Permeability of the compound at pH 7.4 by PAMPA; assay type: ADME; conditions: read-out: permeability
Summary of the method: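 PAMPA-BBB method of Di et al. (passive blood–brain barrier permeation). Effective permeability is reported as Pe in 10−6 cm s−1.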

[19] = Neuroprotective activity in Sprague-Dawley rat primary cortical neurons assessed as reversal of oxygen-glucose deprivation-induced neuronal damage at 1 uM by treated 4 hrs after OGD challenge measured after 24 hrs by LDH release assay relative to control; assay type: functional, Cerebral cortex neuron; summary of the method: as §2
[20] = test system: Radical scavenging activity; assay: Antioxidant activity assessed as DPPH radical scavenging activity at 15 uM after 2 hrs by spectrophotometric analysis; assay type: functional

Row | SMILES | inhibition [5] | TIME [6] [h] | Activity [7] [%] | Activity [8] [%] | inhibition [9] | Activity [10] [%] | Activity [11] [%] | Activity [13] [%] | also measured
1 | C[N+](C)(C)CCOP(=O)(O)OP(=O)([O-])OC[C@H]1O[C@@H](n2ccc(N)nc2=O)[C@H](O)[C@@H]1O [CITICOLINE] | – | – | – | – | – | – | – | – | Activity [1]: 53.2%; Activity [2]: 87.4%; Activity [3]: 84.64%; Activity [4]: 61.26%
2 | CC(C)(C)/[N+]([O-])=C/c1cccnc1Cl | 37% | 0.497 | 30 | 5 | 59% | 2 | 4 | – | –
3 | CC(C)(C)c1cc(/C=[N+](\[O-])Cc2ccccc2)cc(C(C)(C)C)c1O | 61% | 1.38 | 77 | 8 | inactive | – | – | 82 | Activity [12]: 81.9%; Activity [3]: 56.95%; Activity [4]: 53.8%
4 | COc1cc(/C=[N+](/C)[O-])ccc1O | 90% | 0.3 | – | 11 | 59% | 7 | 8 | – | Activity [14]: inactive
5 | CC(C)(C)/[N+]([O-])=C/c1c[nH]c2ccccc12 | 57% | 0.36 | 59 | 15 | 42% | 3 | 4.5 | – | –
6 | C/[N+]([O-])=C/c1ccccc1 | 5% | 0.0167 | 77 | 8 | 22% | – | – | – | inhibition in vivo at 10 µmol/kg [15]: 26.5%; Activity [14]: inactive
7 | COc1cc(/C=[N+](\[O-])Cc2ccccc2)c(Br)cc1O | 87% | 0.697 | 78 | 3 | 24% | 5 | 6 | – | –
8 | COc1ccc2c(c1)c(CC(=O)O)c(C)n2C(=O)c1ccc(Cl)cc1 [INDOMETHACIN] | – | – | – | – | – | – | – | – | inhibition in vivo at 10 µmol/kg [15]: 47%
9 | CC(C)(C)c1cc(/C=[N+](\[O-])C(C)(C)C)cc(C(C)(C)C)c1O | 9% | 0.29 | – | – | inactive | – | – | 80 | Activity [12]: 78.6%
10 | CC(C)(C)/[N+]([O-])=C/c1ccccc1 | inactive | 0 | 90 | 15 | 83% | 2 | 4.5 | – | Activity [16]: -13.4%; Activity [14]: inactive; Activity [3]: 73.2%; Activity [4]: 67.82%
11 | COc1cc(/C=[N+](\[O-])Cc2ccccc2)ccc1O | 90% | 1.47 | 52 | – | – | 9 | 10 | – | Activity [14]: inactive
12 | O=[N+]([O-])OCCCOc1ccc(/C=[N+](\[O-])Cc2ccccc2)cc1 | 81% | 0.61 | 98 | – | 30% | – | – | 31 | Activity [1]: 83%; Activity [2]: 77.6%; Activity [17]: 45.37%; Papp [18]: 22 ×10⁻⁶ cm/s
13 | COc1cc(Br)c(/C=[N+](\[O-])C(C)(C)C)cc1OC | 47% | 0.00867 | 90 | 15 | – | 1 | 2 | – | –
14 | CC(C)(C)/[N+]([O-])=C/c1cccnc1Br | 40% | 0.133 | 93 | 10 | 88% | 4 | 5.5 | – | inhibition in vivo at 10 µmol/kg [15]: 23.2%
15 | CC(C)(C)/[N+]([O-])=C/c1ccc(OCCO[N+](=O)[O-])cc1 | – | 0 | 98 | 19 | 19% | – | – | 18 | Activity [12]: 0.6%; Activity [3]: 79.21%
16 | COc1cc(Br)c(/C=[N+](\[O-])Cc2ccccc2)cc1O | 89% | 1.41 | – | 6 | – | 2 | 2 | – | Activity [14]: inactive

Row | SMILES | inhibition [5] | TIME [6] [h] | Activity [7] [%] | Activity [8] [%] | inhibition [9] | Activity [10] [%] | Activity [11] [%] | Activity [13] [%] | also measured
17 | CC(Cc1ccc(O)c(O)c1)C(C)Cc1ccc(O)c(O)c1 (stereo not given) | – | – | – | – | 40% | – | – | – | –
18 | COc1ccc2c(c1)cc(/C=[N+](\[O-])C(C)(C)C)n2C | 80% | 0.73 | 79.5 | 5 | 31% | 3 | 5 | – | –
19 | Cc1ccc2nc(Cl)c(/C=[N+](\[O-])C(C)(C)C)cc2c1 | 85% | 0.945 | 100 | 12 | inactive | – | – | 70 | Activity [12]: 1.7%; Activity [19]: 70.17%; Activity [17]: 62.22%; Papp [18]: 15 ×10⁻⁶ cm/s
20 | COc1cc(/C=C/C(=O)CC(=O)/C=C/c2ccc(O)c(OC)c2)ccc1O | – | – | – | – | – | – | – | – | Activity [20]: 35%
21 | COc1cc(Br)c(/C=[N+](\[O-])C(C)(C)C)cc1O | 67% | 0.12 | 72 | 11 | – | 2 | 3 | – | –
22 | Cc1c(C)c2c(c(C)c1O)CCC(C)(C(=O)O)O2 (stereo not given) | 63% | 1.03 | 73 | – | – | – | – | – | –
23 | CC(C)(C)/[N+]([O-])=C/c1ccc(Br)o1 | – | 0 | 95 | – | 39% | – | – | 37 | Activity [12]: 0%; Activity [3]: 96.26%
24 | COc1cc(Br)c(/C=[N+](\[O-])Cc2ccccc2)cc1OC | inactive | 0.895 | – | 16 | 21% | 1 | 1 | – | –
25 | Cc1ccc2nc(Cl)c(/C=[N+](\[O-])Cc3ccccc3)cc2c1 | 37% | 1.3 | 95 | 23 | inactive | – | – | 72 | Activity [12]: 42.3%; Activity [1]: 105%; Activity [2]: 75.7%; Activity [17]: 63.01%; Activity [4]: 66.82%
26 | CC(C)(C)/[N+]([O-])=C/c1ccc(OCCCO[N+](=O)[O-])cc1 | 49% | 0.783 | 54 | 2 | 57% | – | – | 30 | Activity [12]: 0.4%; Activity [4]: 55.57%
27 | O=[N+]([O-])OCCOc1ccc(/C=[N+](\[O-])Cc2ccccc2)cc1 | 64% | 0.767 | 100 | – | 21% | – | – | 22 | Activity [19]: 47.48%; Papp [18]: 16.8 ×10⁻⁶ cm/s
28 | [O-]/[N+](=C\c1ccccc1)Cc1ccccc1 | 74% | 0.42 | 97 | 24 | – | – | – | – | –
29 | O=C(O)/C=C/c1ccc(O)c(O)c1 | – | – | – | 15 | – | – | – | – | –
30 | [O-]/[N+](=C\c1ccc(Br)o1)Cc1ccccc1 | – | 0 | – | – | 17% | – | – | 42 | Activity [12]: 8.6%; Activity [19]: 61.87%; Activity [17]: 114.17%
31 | O=c1c(O)c(-c2ccc(O)c(O)c2)oc2cc(O)cc(O)c12 | – | – | – | – | – | – | – | – | Activity [20]: 94.2%
